From ChEMBL document CHEMBL4325838, “Norbornane-based cationic antimicrobial peptidomimetics targeting the bacterial membrane” (Eur J Med Chem, 2018)
Values after ≈ are worked out from the molar mass of the structure shown.

Assays:
[1] = tested on: Acinetobacter baumannii; test: Antibacterial activity against Acinetobacter baumannii ATCC 19606 after 18 to 20 hrs by broth microdilution assay; type: functional; conditions: ATCC 19606 = CIP 70.34 = JCM 6841
Outline: (§1)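 Bacteria grown overnight at 37 °C with shaking in nutrient broth or Mueller-Hinton broth (MHB). Cultures were diluted 50-fold in MHB and grown 1.5–3 h to mid-log phase, then set at 5×10^5 CFU/mL final. Compounds were 2-fold serially diluted, final 32 to 0.015 µg/mL, 1% DMSO. […] Two independent experiments of n = 2 (n = 4).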

[2] = tested on: Pseudomonas aeruginosa; test: Antibacterial activity against Pseudomonas aeruginosa ATCC 27853 after 18 to 20 hrs by broth microdilution assay; type: functional; outline: as §1
[3] = tested on: Klebsiella pneumoniae; test: Antibacterial activity against multidrug-resistant Klebsiella pneumoniae ATCC 700603 after 18 to 20 hrs by broth microdilution assay; type: functional
Outline: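 Strains were grown overnight at 37 °C with shaking in nutrient broth or MHB, diluted 50-fold in MHB and grown 1.5–3 h to mid-log. Compounds were 2-fold serially diluted in MHB at 32 to 0.015 µg/mL final (1% DMSO) with 5×10^5 CFU/mL. […] Two independent experiments of n = 2 (n = 4).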

[4] = tested on: Escherichia coli; test: Antibacterial activity against Escherichia coli ATCC 25922 after 18 to 20 hrs by broth microdilution assay; type: functional; outline: as §1
[5] = tested on: Staphylococcus aureus; test: Antibacterial activity against glycopeptide-intermediate resistant Staphylococcus aureus NARSA NRS17 after 18 to 20 hrs by broth microdilution assay
[6] = tested on: Staphylococcus aureus; test: Antibacterial activity against glycopeptide-intermediate/methicillin-resistant Staphylococcus aureus NARSA NRS1 after 18 to 20 hrs by broth microdilution assay
[7] = tested on: Staphylococcus aureus; test: Antibacterial activity against vancomycin-resistant Staphylococcus aureus NARSA VRS10 after 18 to 20 hrs by broth microdilution assay
[8] = tested on: Candida albicans; test: Antifungal activity against Candida albicans ATCC 90028 after 18 to 20 hrs by broth microdilution assay; type: functional
[9] = tested on: Cryptococcus neoformans; test: Antifungal activity against Cryptococcus neoformans H99 ATCC 208821 after 18 to 20 hrs by broth microdilution assay; type: functional; conditions: var. grubii H99 ATCC 208821
[10] = tested on: Pseudomonas aeruginosa; test: Antibacterial activity against Pseudomonas aeruginosa ATCC 27853 assessed as zone of inhibition at 50 ug/disc after 20 hrs by disk diffusion assay; type: functional; conditions: ATCC 27853, 20 h, read-out: IZ
Outline: (§2)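 Disks loaded with 50 µg compound. Isolate suspensions were adjusted to 0.5 McFarland in 0.9% NaCl and swabbed onto nutrient agar plates, with zones of inhibition measured. Controls: 10 µg colistin sulphate disk, 10 µL DMSO, and a plate swabbed with saline from the dispenser.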

[11] = tested on: Klebsiella pneumoniae; test: Antibacterial activity against Klebsiella pneumoniae ATCC 13883 assessed as zone of inhibition at 50 ug/disc after 20 hrs by disk diffusion assay; type: functional; conditions: ATCC 13883, 20 h, read-out: IZ; outline: as §2
[12] = tested on: Staphylococcus aureus; test: Antibacterial activity against methicillin-resistant Staphylococcus aureus ATCC 43300 assessed as zone of inhibition at 50 ug/disc after 20 hrs by disk diffusion assay; type: functional; conditions: ATCC 43300, 20 h, read-out: IZ
Outline: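 Disk diffusion, 50 µg compound per disk. Bacterial suspensions were adjusted to 0.5 McFarland in 0.9% NaCl and swabbed onto nutrient agar plates. Controls were a 10 µg colistin sulphate disk, 10 µL DMSO, and a plate swabbed with saline from the dispenser.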

[13] = Cytotoxicity against HEK293 cells after 24 hrs by resazurin dye-based fluorescence analysis; type: cell-based; conditions: human
Outline: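 HEK293 cells were seeded at 3000/well in DMEM with 10% FBS and attached for 24 h at 37 °C, 5% CO₂. A compound concentration series was applied for 24 h. Resazurin was added at 10 µM for 2 h and fluorescence read at ex/em 560/590. Results are average percentage of control ± SD of duplicate wells.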

[14] = Drug localization in methicillin-resistant Staphylococcus aureus subsp. aureus Rosenbach ATCC 43300 at 10 ug/ml after 20 mins by confocal microscopic analysis; type: ADME
Outline: (§3)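 MRSA ATCC 43300 was grown overnight in LB broth at 37 °C with gentle shaking, then incubated 20 min at 37 °C with 10 µg/mL fluorescent compound in LB. Cells were fixed in 4% paraformaldehyde for 20 min, wet-mounted on slides and imaged by confocal microscopy.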

[15] = Drug localization in […] Escherichia coli ATCC 25922 at 10 ug/ml after 20 mins by confocal microscopic analysis; type: ADME
Outline: (§4)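 E. coli ATCC 25922 was grown overnight in LB broth at 37 °C with gentle shaking. Cells were exposed to 10 µg/mL fluorescent compound in LB for 20 min at 37 °C. Localisation was imaged by confocal microscopy, including 3D rendering.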

[16] = Drug localization in peripheral region of methicillin-resistant Staphylococcus aureus subsp. aureus Rosenbach ATCC 43300 at 10 ug/ml after 20 mins by confocal microscopic analysis; type: ADME; outline: as §3
[17] = Drug localization in peripheral region of […] Escherichia coli ATCC 25922 at 10 ug/ml after 20 mins by confocal microscopic analysis; type: ADME; outline: as §4
[18] = tested on: Staphylococcus aureus; test: microbe, parasite or virus in culture; conditions: ATCC 43300
[19] = tested on: Streptococcus pneumoniae; test: microbe, parasite or virus in culture; conditions: ATCC 700677
[20] = tested on: Acinetobacter baumannii; test: Antibacterial activity against Acinetobacter baumannii ATCC 19606 assessed as zone of inhibition at 50 ug/disc after 20 hrs by disk diffusion assay; type: functional; conditions: ATCC 19606 = CIP 70.34 = JCM 6841, 20 h, read-out: IZ; outline: as §2
[21] = tested on: Enterococcus faecium; test: Antibacterial activity against Enterococcus faecium ATCC 700221 assessed as zone of inhibition at 50 ug/disc after 20 hrs by disk diffusion assay; type: functional; conditions: ATCC 700221, 20 h, read-out: IZ; outline: as §2
[22] = tested on: Staphylococcus aureus; test: Antibacterial activity against methicillin-resistant Staphylococcus aureus ATCC 43300 after 20 hrs by micro-broth dilution assay; type: functional; conditions: ATCC 43300, 20 h
[23] = tested on: Escherichia coli; test: Antibacterial activity against Escherichia coli ATCC 25922 after 20 hrs by micro-broth dilution assay; type: functional; conditions: ATCC 25922, 20 h
[24] = tested on: Pseudomonas aeruginosa; test: Antibacterial activity against Pseudomonas aeruginosa ATCC 27853 after 20 hrs by micro-broth dilution assay; type: functional; conditions: ATCC 27853, 20 h

Cl.Cl.N=C(N)NCCNC(=O)[C@@H]1[C@@H]2C[C@@H]([C@H]3OC(CCCCCCCCCCCNc4ccc([N+](=O)[O-])c5nonc45)O[C@@H]23)[C@H]1C(=O)NCCNC(=N)N (some centres undefined)
MIC [1]: 32 µg/mL
MIC [2]: 32 µg/mL
MIC [3]: > 32 µg/mL
MIC [4]: 8 µg/mL
MIC [5]: 1 µg/mL
MIC [6]: 4 µg/mL
MIC [7]: 0.5 µg/mL
MIC [8]: 16 µg/mL
MIC [9]: 4 µg/mL
zone of inhibition at 50 µg/disc [10]: 9 mm
zone of inhibition at 50 µg/disc [11]: 8.5 mm
zone of inhibition at 50 µg/disc [12]: 9 mm
CC50 at 24 h [13]: > 50 µg/mL
Drug uptake [14]: Active
Drug uptake [15]: Active
Drug uptake [16]: Active
Drug uptake [17]: Active
MIC [18]: 1 µg/mL
MIC [19]: 1 µg/mL

CCCCCCCC1O[C@@H]2[C@@H]3C[C@H]([C@@H]2O1)[C@@H](C(=O)NCCNC(=N)NCc1ccccc1)[C@@H]3C(=O)NCCNC(=N)NCc1ccccc1.Cl.Cl (some centres undefined)
MIC [1]: > 32 µg/mL
MIC [2]: 32 µg/mL
MIC [3]: > 32 µg/mL
MIC [4]: 8 µg/mL
MIC [5]: 1 µg/mL
MIC [6]: 2 µg/mL
MIC [7]: 1 µg/mL
MIC [8]: 128 µg/mL
MIC [9]: 2 µg/mL
zone of inhibition at 50 µg/disc [20]: 10 mm
zone of inhibition at 50 µg/disc [10]: 13 mm
zone of inhibition at 50 µg/disc [11]: 15 mm
zone of inhibition at 50 µg/disc [12]: 17 mm
zone of inhibition at 50 µg/disc [21]: 18 mm
CC50 at 24 h [13]: > 50 µg/mL
MIC [18]: 2 µg/mL
MIC [19]: 2 µg/mL

CCCCCCCCCCCCCCCC1O[C@@H]2[C@@H]3C[C@H]([C@@H]2O1)[C@@H](C(=O)NCCNC(=N)N)[C@@H]3C(=O)NCCNC(=N)N.Cl.Cl (some centres undefined)
MIC [22]: 1 µg/mL

CC/C(=C(\c1ccccc1)c1ccc(OCCN(C)C)cc1)c1ccccc1 [TAMOXIFEN]
CC50 at 24 h [13]: 13 µg/mL (≈ 35 µM)

CCCNc1ccc([N+](=O)[O-])c2nonc12
Drug uptake [15]: Active
Drug uptake [16]: Active

CCCN1C(=O)c2cccc3c(N)ccc(c23)C1=O
Drug uptake [14]: Active
Drug uptake [15]: Active

CCCNc1ccc2c3c(cccc13)C(=O)N(CCCCCCCCCCCC1O[C@@H]3[C@@H]4C[C@H]([C@@H]3O1)[C@@H](C(=O)NCCNC(=N)N)[C@@H]4C(=O)NCCNC(=N)N)C2=O.Cl.Cl (some centres undefined)
MIC [1]: > 32 µg/mL
MIC [2]: > 32 µg/mL
MIC [3]: > 32 µg/mL
MIC [4]: > 32 µg/mL
MIC [5]: 4 µg/mL
MIC [6]: 4 µg/mL
MIC [7]: 2 µg/mL
MIC [8]: 128 µg/mL
MIC [9]: 0.25 µg/mL
CC50 at 24 h [13]: > 50 µg/mL
Drug uptake [14]: Active
Drug uptake [15]: Active
Drug uptake [16]: Active
Drug uptake [17]: Active
MIC [18]: 1 µg/mL
MIC [19]: 1 µg/mL

OC(Cn1cncn1)(Cn1cncn1)c1ccc(F)cc1F [FLUCONAZOLE]
MIC [8]: 1 µg/mL (≈ 3.27 µM)
MIC [9]: 8 µg/mL (≈ 26.1 µM)

Cl.Cl.N=C(N)NCCNC(=O)[C@@H]1[C@@H]2C[C@@H]([C@@H](OCc3ccc(C(F)(F)F)cc3)[C@H]2OCc2ccc(C(F)(F)F)cc2)[C@H]1C(=O)NCCNC(=N)N
MIC [22]: 8 µg/mL
MIC [23]: 8 µg/mL
MIC [24]: 8 µg/mL

Cl.Cl.Cl.N=C(N)NCCNC(=O)[C@@H]1[C@@H]2C[C@@H]([C@H]3OC(CCCCCCCCCCCN)O[C@@H]23)[C@H]1C(=O)NCCNC(=N)N (some centres undefined)
MIC [1]: > 32 µg/mL
MIC [2]: > 32 µg/mL
MIC [3]: > 32 µg/mL
MIC [4]: > 32 µg/mL
MIC [5]: 16 µg/mL
MIC [6]: 8 µg/mL
MIC [7]: 8 µg/mL
zone of inhibition at 50 µg/disc [20]: 12 mm
zone of inhibition at 50 µg/disc [10]: 12 mm
zone of inhibition at 50 µg/disc [11]: 14.5 mm
zone of inhibition at 50 µg/disc [12]: 14 mm
CC50 at 24 h [13]: > 50 µg/mL
MIC [18]: 16 µg/mL
MIC [19]: 8 µg/mL

CCCCCCCCCCCCCCCC1O[C@@H]2[C@@H]3C[C@H]([C@@H]2O1)[C@@H](C(=O)NCCNC(=N)NCc1ccccc1)[C@@H]3C(=O)NCCNC(=N)NCc1ccccc1.Cl.Cl (some centres undefined)
MIC [1]: > 128 µg/mL
MIC [2]: > 128 µg/mL
MIC [3]: > 128 µg/mL
MIC [4]: > 128 µg/mL
MIC [5]: 0.25 µg/mL
MIC [6]: 0.5 µg/mL
MIC [7]: 0.5 µg/mL
CC50 at 24 h [13]: 7.8 µg/mL
MIC [18]: 0.25 µg/mL
MIC [19]: 1 µg/mL

CN[C@H](CC(C)C)C(=O)N[C@H]1C(=O)N[C@@H](CC(N)=O)C(=O)N[C@H]2C(=O)N[C@H]3C(=O)N[C@H](C(=O)N[C@H](C(=O)O)c4cc(O)cc(O)c4-c4cc3ccc4O)[C@H](O)c3ccc(c(Cl)c3)Oc3cc2cc(c3O[C@@H]2O[C@H](CO)[C@@H](O)[C@H](O)[C@H]2O[C@H]2C[C@](C)(N)[C@H](O)[C@H](C)O2)Oc2ccc(cc2Cl)[C@H]1O [VANCOMYCIN]
MIC [7]: > 64 µg/mL
MIC [19]: 1 µg/mL (≈ 0.69 µM)

CCCCCCCC1O[C@@H]2[C@@H]3C[C@H]([C@@H]2O1)[C@@H](C(=O)NCCNC(=O)c1ccc(C(=O)NC(=N)N)[nH]1)[C@@H]3C(=O)NCCNC(=O)c1ccc(C(=O)NC(=N)N)[nH]1.Cl.Cl (some centres undefined)
MIC [1]: > 128 µg/mL
MIC [2]: > 128 µg/mL
MIC [3]: > 128 µg/mL
MIC [4]: > 128 µg/mL
MIC [5]: > 128 µg/mL
MIC [6]: > 128 µg/mL
MIC [7]: 128 µg/mL
CC50 at 24 h [13]: > 100 µg/mL
MIC [18]: > 128 µg/mL
MIC [19]: > 128 µg/mL
